# How the values were obtained:
# Assay type in all cases: functional
# Bacillus subtilis [1] = assay: Antimicrobial activity against Bacillus subtilis at 25 ug/ml by agar plate diffusion technique; conditions: read-out: IZ
# Procedure, shortened: (§1)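 Agar plate diffusion against E. coli, P. aeruginosa, S. aureus and B. subtilis, with compounds at 25, 50 and 100 µg/mL. Streptomycin as standard.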
# Pseudomonas aeruginosa [2] = assay: Antimicrobial activity against Pseudomonas aeruginosa at 50 ug/ml by agar plate diffusion technique; conditions: read-out: IZ; procedure, shortened: as §1
# [3] = Antiinflammatory activity assessed as inhibition of albumin denaturation at 100 ug/ml by UV-visible spectrophotometry
# Procedure, shortened: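 Compounds dissolved in minimal DMF, diluted in PBS pH 7.4 (final DMF <2.5%). 1 mL test solution (100 µg/mL) plus 1 mL 1% albumin in PBS, 15 min at 27 ± 1 °C, then heated 10 min at 60 ± 1 °C. After cooling, turbidity read at 660 nm. % inhibition = [(Vt/Vc) − 1] × 100 against a no-drug control. Triplicate, averaged. Diclofenac standard.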
# [4] = Antioxidant activity assessed as inhibition of lipid peroxidation using egg lecithin liposomes incubated for 1 hr
# Procedure, shortened: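 Egg lecithin (3 mg/mL, phosphate buffer pH 7.4) sonicated 10 min to form liposomes. Sample or ascorbic acid (12.5–100 µg/mL) added. Peroxidation induced with FeCl3 and L-ascorbic acid, 1 h at 37 °C. Stopped with HCl/TCA/TBA/BHA, boiled 15 min, centrifuged, supernatant read at 532 nm. Triplicate. % inhibition vs control. IC50 derived.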
# Escherichia coli [5] = assay: Antimicrobial activity against Escherichia coli at 100 ug/ml by agar plate diffusion technique; conditions: read-out: IZ; procedure, shortened: as §1
# Aspergillus niger [6] = assay: Antimicrobial activity against Aspergillus niger at 100 ug/ml by paper disc method; conditions: read-out: IZ
# Procedure, shortened: (§2)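 Paper disc method against A. niger and C. albicans, with compounds at 25, 50 and 100 µg/mL. Amphotericin-B as standard.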
# Escherichia coli [7] = assay: Antimicrobial activity against Escherichia coli at 25 ug/ml by agar plate diffusion technique; conditions: read-out: IZ; procedure, shortened: as §1
# Staphylococcus aureus [8] = assay: Antimicrobial activity against Staphylococcus aureus at 50 ug/ml by agar plate diffusion technique; conditions: read-out: IZ; procedure, shortened: as §1
# Candida albicans [9] = assay: Antimicrobial activity against Candida albicans at 25 ug/ml by paper disc method; conditions: read-out: IZ; procedure, shortened: as §2
# Metaphire posthuma [10] = assay: Anthelmintic activity against Pheretima posthuma assessed as time taken for complete parasite paralysis at 0.5% w/v
# Procedure, shortened: (§3)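 Earthworms (Pheretima posthuma) exposed to test solutions at 0.1, 0.2 and 0.5% w/v; time in minutes to complete paralysis (worms motionless) recorded. Albendazole as standard. Mean of three determinations ± S.D.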
# Aspergillus niger [11] = assay: Antimicrobial activity against Aspergillus niger at 50 ug/ml by paper disc method; conditions: read-out: IZ; procedure, shortened: as §2
# [12] = Antioxidant activity assessed as hydrogen peroxide scavenging activity after 10 mins
# Procedure, shortened: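 H2O2 (20 mM) in PBS pH 7.4. 1 mL of sample or ascorbic acid in methanol (12.5–100 µg/mL) added to 2 mL H2O2 solution. A230 read after 10 min. % inhibition = [1 − (Vt/Vc)] × 100. Triplicate, averaged. IC50 derived from % inhibition across concentrations.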
# Metaphire posthuma [13] = assay: Anthelmintic activity against Pheretima posthuma assessed as time taken for complete parasite paralysis at 0.1% w/v; procedure, shortened: as §3
# Staphylococcus aureus [14] = assay: Antimicrobial activity against Staphylococcus aureus at 100 ug/ml by agar plate diffusion technique; conditions: read-out: IZ; procedure, shortened: as §1
# Metaphire posthuma [15] = assay: Anthelmintic activity against Pheretima posthuma assessed as time taken for complete parasite paralysis at 0.2% w/v; procedure, shortened: as §3
# Pseudomonas aeruginosa [16] = assay: Antimicrobial activity against Pseudomonas aeruginosa at 25 ug/ml by agar plate diffusion technique; conditions: read-out: IZ; procedure, shortened: as §1
# Metaphire posthuma [17] = assay: Anthelmintic activity against Pheretima posthuma assessed as time taken for parasite death at 0.5% w/v
# Procedure, shortened: (§4)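 Earthworms (Pheretima posthuma, spelled Perituma posthuma in text) exposed to test compounds at 0.1, 0.2 and 0.5% w/v. Albendazole served as standard, with an untreated control. Paralysis was recorded as the time until worms became motionless, then time to death was recorded, in minutes. Each value is the mean of three determinations with S.D.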
# Metaphire posthuma [18] = assay: Anthelmintic activity against Pheretima posthuma assessed as time taken for parasite death at 0.1% w/v; procedure, shortened: as §4
# Candida albicans [19] = assay: Antimicrobial activity against Candida albicans at 50 ug/ml by paper disc method; conditions: read-out: IZ; procedure, shortened: as §2
# Metaphire posthuma [20] = assay: Anthelmintic activity against Pheretima posthuma assessed as time taken for parasite death at 0.2% w/v; procedure, shortened: as §4
# Candida albicans [21] = assay: Antimicrobial activity against Candida albicans at 100 ug/ml by paper disc method; conditions: read-out: IZ; procedure, shortened: as §2
# [22] = Antioxidant activity assessed as potassium ferricyanide ion reducing power after 20 mins
# Procedure, shortened: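 Oyaizu method. Samples or ascorbic acid in DMF (12.5–100 µg/mL) mixed with 0.2 M phosphate buffer pH 6.6 and 1% potassium ferricyanide, 20 min at 50 °C. 10% TCA added, centrifuged. Supernatant mixed with water and 0.1% FeCl3, read at 700 nm. % = [(Vt/Vc) − 1] × 100. IC50 derived.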
# Aspergillus niger [23] = assay: Antimicrobial activity against Aspergillus niger at 25 ug/ml by paper disc method; conditions: read-out: IZ; procedure, shortened: as §2
# Pseudomonas aeruginosa [24] = assay: Antimicrobial activity against Pseudomonas aeruginosa at 100 ug/ml by agar plate diffusion technique; conditions: read-out: IZ; procedure, shortened: as §1
# Bacillus subtilis [25] = assay: Antimicrobial activity against Bacillus subtilis at 100 ug/ml by agar plate diffusion technique; conditions: read-out: IZ; procedure, shortened: as §1
# [26] = Antioxidant activity assessed as nitric oxide radical scavenging activity after 150 mins
# Procedure, shortened: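 10 mM sodium nitroprusside (4 mL), PBS pH 7.4 (1 mL) and sample or ascorbic acid in DMSO (1 mL, 12.5–100 µg/mL), incubated 150 min at 25 °C. Nitrite detected with sulphanilic acid (5 min) then naphthylethylenediamine (30 min, diffused light). Read at […]. Triplicate. % inhibition = [1 − (Vt/Vc)] × 100. IC50 derived from it.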
# Bacillus subtilis [27] = assay: Antimicrobial activity against Bacillus subtilis at 50 ug/ml by agar plate diffusion technique; conditions: read-out: IZ; procedure, shortened: as §1
# Staphylococcus aureus [28] = assay: Antimicrobial activity against Staphylococcus aureus at 25 ug/ml by agar plate diffusion technique; conditions: read-out: IZ; procedure, shortened: as §1
# Escherichia coli [29] = assay: Antimicrobial activity against Escherichia coli at 50 ug/ml by agar plate diffusion technique; conditions: read-out: IZ; procedure, shortened: as §1
smiles,measurement,setting,value
CCOC(=O)c1cnn(-c2nc(-c3ccccc3Cl)c(C#N)c(=O)n2C)c1N,zone of inhibition at 25 µg/mL,Bacillus subtilis [1],13.4 mm
same,zone of inhibition at 50 µg/mL,Pseudomonas aeruginosa [2],16.3 mm
same,inhibition,[3],74.2%
same,IC50,[4],102 mg/L
same,zone of inhibition at 100 µg/mL,Escherichia coli [5],26.9 mm
same,zone of inhibition at 100 µg/mL,Aspergillus niger [6],22.4 mm
same,zone of inhibition at 25 µg/mL,Escherichia coli [7],13.2 mm
same,zone of inhibition at 50 µg/mL,Staphylococcus aureus [8],18.3 mm
same,zone of inhibition at 25 µg/mL,Candida albicans [9],11.5 mm
same,Time,Metaphire posthuma [10],46.18 min
same,zone of inhibition at 50 µg/mL,Aspergillus niger [11],15.1 mm
same,IC50,[12],98 mg/L
same,Time,Metaphire posthuma [13],58.08 min
same,zone of inhibition at 100 µg/mL,Staphylococcus aureus [14],24.3 mm
same,Time,Metaphire posthuma [15],42.05 min
same,zone of inhibition at 25 µg/mL,Pseudomonas aeruginosa [16],12.2 mm
same,Time,Metaphire posthuma [17],51.7 min
same,Time,Metaphire posthuma [18],72.26 min
same,zone of inhibition at 50 µg/mL,Candida albicans [19],14.9 mm
same,Time,Metaphire posthuma [20],57.5 min
same,zone of inhibition at 100 µg/mL,Candida albicans [21],20.2 mm
same,IC50,[22],78 mg/L
same,zone of inhibition at 25 µg/mL,Aspergillus niger [23],12.2 mm
same,zone of inhibition at 100 µg/mL,Pseudomonas aeruginosa [24],23.9 mm
same,zone of inhibition at 100 µg/mL,Bacillus subtilis [25],26.2 mm
same,IC50,[26],93 mg/L
same,zone of inhibition at 50 µg/mL,Bacillus subtilis [27],17.2 mm
same,zone of inhibition at 25 µg/mL,Staphylococcus aureus [28],14.6 mm
same,zone of inhibition at 50 µg/mL,Escherichia coli [29],20.5 mm

# Source: ChEMBL document CHEMBL1821590, “Novel dihydropyrimidines and its pyrazole derivatives: synthesis and pharmacological screening” (Eur J Med Chem, 2011)
